In ChEMBL document CHEMBL4017535 (J Med Chem, 2017):
pIC50, pKd, pKi: −log10 of the molar value.

Key:
Rattus norvegicus [1] = organism: Rattus norvegicus; assay: Drug excretion in rat using radiolabelled compound; type: ADME; conditions: in vivo
[2] = Oral bioavailability in dog; type: ADME, organism-based, Canis lupus familiaris; conditions: in vivo
[3] = Intrinsic clearance in rat hepatocytes; type: ADME, cell-based, Hepatocyte; conditions: read-out: CLH (converted)
[4] = Plasma clearance in mouse at 3 mg/kg, iv; type: ADME, organism-based
[5] = target: Bromodomain-containing protein 9 (Homo sapiens, UniProt Q9H8M2); assay: Binding affinity to human BRD9 (R130 to V259 residues) expressed in bacterial expression system by BROMOscan assay
[6] = target: E3 ubiquitin-protein ligase TRIM33 (Homo sapiens, UniProt Q9UPN9); assay: Binding affinity to human TRIM33 (PHD, Bromo) (D882 to A1087 residues) expressed in bacterial expression system by BROMOscan assay
[7] = target: Histone acetyltransferase p300 (Homo sapiens, UniProt Q09472); assay: Binding affinity to human EP300 (A1040 to G1161 residues) expressed in bacterial expression system by BROMOscan assay
[8] = Intrinsic clearance in mouse hepatocytes; type: ADME, cell-based, Hepatocyte; conditions: read-out: CLH (converted)
[9] = Plasma clearance in iv dosed human; type: ADME, organism-based
[10] = target: Transcription initiation factor TFIID subunit 1-like (Homo sapiens, UniProt Q8IZX4); assay: Binding affinity to human TAF1L (2) (Q1523 to D1654 residues) expressed in bacterial expression system by BROMOscan assay
[11] = target: Histone acetyltransferase KAT2A (Homo sapiens, UniProt Q92830); assay: Binding affinity to human GCN5L2 (E726 to K837 residues) expressed in bacterial expression system by BROMOscan assay
Liver = assay: Unbound intrinsic clearance in human liver microsomes at 10 uM preincubated for 5 mins followed by NADPH addition measured after 60 mins by HPLC-UV-MS analysis; type: ADME, microsome; conditions: 1 h
[12] = target: Chromatin remodeling regulator CECR2 (Homo sapiens, UniProt Q9BXF3); assay: Binding affinity to human CECR2 (P423 to D543 residues) expressed in bacterial expression system by BROMOscan assay
[13] = Fraction unbound in mouse plasma at 1 uM after 4 hrs by LC-MS/MS method; type: ADME, cell-free
Kasumi 1 = assay: Antitumor activity against gamma-irradiated human Kasumi-1 cells xenografted in NOD.SCID mouse assessed as tumor growth inhibition at 1 mg/kg, po qd for 25 days relative to control; type: functional; conditions: Kasumi 1, light or radiation study, 600 h, read-out: TGI
Summary of the method: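 Kasumi-1 AML xenograft in mice, with tumor growth inhibition (TGI) as the read-out. For the test agent, dosing was oral, once daily at 1 mg/kg for 25 days, with tolerability tracked as body-weight loss. For 5-azacitidine, dosing was IV, Q7d, at 8 mg/kg.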

[14] = Intrinsic clearance in rat liver microsomes at 10 uM preincubated for 5 mins followed by NADPH addition measured after 60 mins by HPLC-UV-MS analysis; type: ADME, microsome; conditions: read-out: CLH (converted)
Mus musculus [15] = assay: Oral absorption in mouse at 10 mg/kg; type: ADME, organism-based; conditions: in vivo
Summary of the method: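 Oral absorption is expressed as FaFg, calculated as F/(1-Clp/Qh). Liver blood flow (Qh) was 5.2 L/hr/kg for mouse and 3.8 L/hr/kg for rat. Mouse dosing was 3 mg/kg IV and 10 mg/kg PO; rat dosing was 1 mg/kg IV and PO.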

[16] = target: Bromodomain-containing protein 4 (Homo sapiens, UniProt O60885); assay: Binding affinity to human N-terminal His6-tagged BRD4 BD1-BD2 (K57 to K550 residues) after 1 hr using alexa-647 conjugated probe by TR-FRET assay
[17] = Intrinsic clearance in human liver microsomes at 10 uM preincubated for 5 mins followed by NADPH addition measured after 60 mins by HPLC-UV-MS analysis; type: ADME, microsome; conditions: read-out: CLH
[18] = target: Bromodomain testis-specific protein (Homo sapiens, UniProt Q58F21); assay: Binding affinity to BRDT BD1 to BD2 (N21 to P380 residues) (unknown origin)
[19] = target: Transcription intermediary factor 1-alpha (Homo sapiens, UniProt O15164); assay: Binding affinity to human TRIM24 (PHD, Bromo) (P790 to P977 residues) expressed in bacterial expression system by BROMOscan assay
Rattus norvegicus [20] = assay: Plasma unbound clearance in rat at 1 mg/kg, iv; type: ADME, organism-based; conditions: in vivo
Summary of the method: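 In rats, 1 mg/kg was given by both IV and PO routes. IV clearance is unbound (Cl_p,u, L/hr/kg). FaFg is taken as F/(1-Clp/Qh), using rat Qh 3.8 L/hr/kg. Unbound plasma fraction was determined in rat plasma.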

[21] = Oral bioavailability in human at 1 mg; type: ADME, organism-based; conditions: in vivo
Summary of the method: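 Human F (%) was estimated from observed F in preclinical species. It accompanies a clinical 1 mg oral dose given to cancer patients (n = 3).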

Rattus norvegicus [22] = assay: Unbound AUC in rat at 1 mg/kg, po; conditions: in vivo
[23] = target: SWI/SNF-related matrix-associated actin-dependent regulator of chromatin subfamily A member 4 (Homo sapiens, UniProt P51532); assay: Binding affinity to human SMARCA4 (A1448 to S1575 residues) expressed in bacterial expression system by BROMOscan assay
[24] = target: Adenosine receptor A2a (Homo sapiens) (UniProt P29274); conditions: HEK293, 10 uM
Peregrin = Peregrin (Homo sapiens, UniProt P55201); assay: Binding affinity to human BRPF1 (E627 to G740 residues) expressed in bacterial expression system by BROMOscan assay
Mus musculus [25] = assay: Inhibition of LPS-induced IL-6 release in po dosed CD-1 mouse serum administered for 1 hr followed by LPS challenge measured after 2 hrs by immunoassay; type: functional, organism-based
Summary of the method: (§1)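 Compound given orally to mice, followed by an LPS challenge. Plasma IL-6 and plasma compound concentration were both measured 2 hours after LPS. Inhibition was related to dose and to plasma concentration at the time of cytokine measurement. Values are mean ± SE, n=5 per group.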

Mus musculus [26] = assay: Toxicity in NOD.SCID mouse assessed as maximum mean body weight loss at 1 mg/kg, po qd for 25 days (reference value: 9%); type: organism-based; conditions: in vivo, 600 h
[27] = Plasma clearance in iv dosed dog; type: ADME, organism-based, Canis lupus familiaris
[28] = Oral bioavailability in monkey; type: ADME, organism-based, Macaca mulatta; conditions: rhesus monkey, in vivo
[29] = target: Bromodomain-containing protein 8 (Homo sapiens, UniProt Q9H0E9); assay: Binding affinity to human BRD8 (1) (S700 to F854 residues) expressed in mammalian expression system by BROMOscan assay
Adenosine receptor A2b = Adenosine receptor A2b (Homo sapiens, UniProt P29275); assay: Antagonist activity at adenosine A2B receptor (unknown origin)
Protein polybromo-1 = Protein polybromo-1 (Homo sapiens, UniProt Q86U86); assay: Binding affinity to human PBRM1 bromodamian-5 (S645 to D766 residues) expressed in bacterial expression system by BROMOscan assay
[30] = Half life in po dosed monkey; type: ADME, organism-based, Macaca mulatta; conditions: rhesus monkey, in vivo
Mus musculus [31] = assay: Inhibition of LPS-induced IL-6 release in po dosed CD-1 mouse serum assessed as plasma concentration required to show 50% inhibition administered for 1 hr followed by LPS challenge measured after 2 hrs by immunoassay; type: functional, organism-based; summary of the method: as §1
[32] = Intrinsic clearance in human hepatocytes; type: ADME, cell-based, Hepatocyte; conditions: read-out: CLH (converted)

Sequence of Bromodomain-containing protein 8 (Q9H0E9 whole entry, the tested form may be a part): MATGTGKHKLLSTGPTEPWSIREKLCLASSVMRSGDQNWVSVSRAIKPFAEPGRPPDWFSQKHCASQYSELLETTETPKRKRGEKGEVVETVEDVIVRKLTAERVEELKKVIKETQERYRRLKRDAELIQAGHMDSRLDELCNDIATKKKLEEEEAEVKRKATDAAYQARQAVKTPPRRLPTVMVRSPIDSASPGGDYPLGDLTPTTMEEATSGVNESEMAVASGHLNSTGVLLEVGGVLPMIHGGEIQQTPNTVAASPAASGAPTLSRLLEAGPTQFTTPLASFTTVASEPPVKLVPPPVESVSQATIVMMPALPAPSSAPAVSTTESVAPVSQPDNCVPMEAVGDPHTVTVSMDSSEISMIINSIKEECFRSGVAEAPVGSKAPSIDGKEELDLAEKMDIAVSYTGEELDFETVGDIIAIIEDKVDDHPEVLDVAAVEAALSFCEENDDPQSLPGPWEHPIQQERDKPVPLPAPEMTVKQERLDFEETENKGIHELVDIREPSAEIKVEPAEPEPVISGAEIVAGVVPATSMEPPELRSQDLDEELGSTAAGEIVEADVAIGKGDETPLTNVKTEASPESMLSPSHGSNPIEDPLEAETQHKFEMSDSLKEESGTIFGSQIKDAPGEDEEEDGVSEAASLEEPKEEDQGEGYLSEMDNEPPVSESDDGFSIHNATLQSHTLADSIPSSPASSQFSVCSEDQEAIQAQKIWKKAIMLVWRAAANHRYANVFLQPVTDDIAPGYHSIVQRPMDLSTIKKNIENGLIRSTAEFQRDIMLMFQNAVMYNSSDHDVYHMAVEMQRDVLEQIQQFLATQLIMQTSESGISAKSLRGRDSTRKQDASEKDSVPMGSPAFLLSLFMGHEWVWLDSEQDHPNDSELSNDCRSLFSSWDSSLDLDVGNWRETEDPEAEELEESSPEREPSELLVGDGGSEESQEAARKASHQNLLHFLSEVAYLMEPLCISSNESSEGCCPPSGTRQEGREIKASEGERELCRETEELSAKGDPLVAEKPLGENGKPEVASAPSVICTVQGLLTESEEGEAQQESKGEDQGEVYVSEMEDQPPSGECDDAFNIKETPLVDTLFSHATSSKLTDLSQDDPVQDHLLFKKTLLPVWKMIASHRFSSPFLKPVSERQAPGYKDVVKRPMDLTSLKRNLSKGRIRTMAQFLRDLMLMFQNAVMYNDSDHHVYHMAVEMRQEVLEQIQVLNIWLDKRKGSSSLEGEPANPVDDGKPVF
Sequence of SWI/SNF-related matrix-associated actin-dependent regulator of chromatin subfamily A member 4 (P51532 whole entry, the tested form may be a part): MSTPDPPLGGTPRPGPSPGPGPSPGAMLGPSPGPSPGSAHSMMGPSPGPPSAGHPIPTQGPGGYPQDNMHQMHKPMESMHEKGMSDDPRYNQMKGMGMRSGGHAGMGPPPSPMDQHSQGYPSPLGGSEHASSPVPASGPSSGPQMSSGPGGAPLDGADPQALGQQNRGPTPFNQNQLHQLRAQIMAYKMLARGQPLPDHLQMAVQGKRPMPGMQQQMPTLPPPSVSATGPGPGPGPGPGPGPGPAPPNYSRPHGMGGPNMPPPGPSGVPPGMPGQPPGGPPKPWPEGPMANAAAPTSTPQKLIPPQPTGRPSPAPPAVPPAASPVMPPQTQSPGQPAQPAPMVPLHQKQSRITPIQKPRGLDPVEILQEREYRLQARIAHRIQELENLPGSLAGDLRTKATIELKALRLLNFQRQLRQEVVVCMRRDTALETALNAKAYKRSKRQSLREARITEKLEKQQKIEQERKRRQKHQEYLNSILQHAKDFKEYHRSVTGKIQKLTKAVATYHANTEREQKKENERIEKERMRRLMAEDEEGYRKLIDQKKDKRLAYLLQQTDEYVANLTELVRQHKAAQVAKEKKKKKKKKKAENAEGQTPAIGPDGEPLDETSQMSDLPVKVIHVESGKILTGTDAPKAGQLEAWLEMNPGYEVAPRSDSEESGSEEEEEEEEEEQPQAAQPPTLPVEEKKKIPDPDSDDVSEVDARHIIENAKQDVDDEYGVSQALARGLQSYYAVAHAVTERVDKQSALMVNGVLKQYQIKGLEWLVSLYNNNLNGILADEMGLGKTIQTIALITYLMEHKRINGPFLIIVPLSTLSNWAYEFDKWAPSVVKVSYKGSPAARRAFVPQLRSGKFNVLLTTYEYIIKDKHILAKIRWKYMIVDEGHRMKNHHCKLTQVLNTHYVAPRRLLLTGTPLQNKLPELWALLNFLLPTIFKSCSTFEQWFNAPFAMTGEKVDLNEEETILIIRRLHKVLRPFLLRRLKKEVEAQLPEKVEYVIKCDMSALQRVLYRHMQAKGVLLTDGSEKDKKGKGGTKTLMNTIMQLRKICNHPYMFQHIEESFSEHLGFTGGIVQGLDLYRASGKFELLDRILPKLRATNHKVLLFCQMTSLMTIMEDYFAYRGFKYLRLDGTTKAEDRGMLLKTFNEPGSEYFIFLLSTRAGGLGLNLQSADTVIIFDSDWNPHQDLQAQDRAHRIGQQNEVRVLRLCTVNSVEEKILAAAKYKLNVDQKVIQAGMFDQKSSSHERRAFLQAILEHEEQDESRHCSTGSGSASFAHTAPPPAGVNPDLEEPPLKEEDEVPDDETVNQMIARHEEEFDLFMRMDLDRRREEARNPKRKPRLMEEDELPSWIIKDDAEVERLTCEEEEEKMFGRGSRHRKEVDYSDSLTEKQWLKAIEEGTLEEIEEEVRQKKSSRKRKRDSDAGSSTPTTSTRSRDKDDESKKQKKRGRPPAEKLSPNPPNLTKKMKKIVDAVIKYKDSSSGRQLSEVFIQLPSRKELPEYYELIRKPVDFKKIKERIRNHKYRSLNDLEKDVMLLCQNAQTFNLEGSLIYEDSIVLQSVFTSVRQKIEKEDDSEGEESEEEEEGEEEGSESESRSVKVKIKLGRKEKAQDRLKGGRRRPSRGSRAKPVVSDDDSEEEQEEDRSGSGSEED
Sequence of E3 ubiquitin-protein ligase TRIM33 (Q9UPN9 whole entry, the tested form may be a part): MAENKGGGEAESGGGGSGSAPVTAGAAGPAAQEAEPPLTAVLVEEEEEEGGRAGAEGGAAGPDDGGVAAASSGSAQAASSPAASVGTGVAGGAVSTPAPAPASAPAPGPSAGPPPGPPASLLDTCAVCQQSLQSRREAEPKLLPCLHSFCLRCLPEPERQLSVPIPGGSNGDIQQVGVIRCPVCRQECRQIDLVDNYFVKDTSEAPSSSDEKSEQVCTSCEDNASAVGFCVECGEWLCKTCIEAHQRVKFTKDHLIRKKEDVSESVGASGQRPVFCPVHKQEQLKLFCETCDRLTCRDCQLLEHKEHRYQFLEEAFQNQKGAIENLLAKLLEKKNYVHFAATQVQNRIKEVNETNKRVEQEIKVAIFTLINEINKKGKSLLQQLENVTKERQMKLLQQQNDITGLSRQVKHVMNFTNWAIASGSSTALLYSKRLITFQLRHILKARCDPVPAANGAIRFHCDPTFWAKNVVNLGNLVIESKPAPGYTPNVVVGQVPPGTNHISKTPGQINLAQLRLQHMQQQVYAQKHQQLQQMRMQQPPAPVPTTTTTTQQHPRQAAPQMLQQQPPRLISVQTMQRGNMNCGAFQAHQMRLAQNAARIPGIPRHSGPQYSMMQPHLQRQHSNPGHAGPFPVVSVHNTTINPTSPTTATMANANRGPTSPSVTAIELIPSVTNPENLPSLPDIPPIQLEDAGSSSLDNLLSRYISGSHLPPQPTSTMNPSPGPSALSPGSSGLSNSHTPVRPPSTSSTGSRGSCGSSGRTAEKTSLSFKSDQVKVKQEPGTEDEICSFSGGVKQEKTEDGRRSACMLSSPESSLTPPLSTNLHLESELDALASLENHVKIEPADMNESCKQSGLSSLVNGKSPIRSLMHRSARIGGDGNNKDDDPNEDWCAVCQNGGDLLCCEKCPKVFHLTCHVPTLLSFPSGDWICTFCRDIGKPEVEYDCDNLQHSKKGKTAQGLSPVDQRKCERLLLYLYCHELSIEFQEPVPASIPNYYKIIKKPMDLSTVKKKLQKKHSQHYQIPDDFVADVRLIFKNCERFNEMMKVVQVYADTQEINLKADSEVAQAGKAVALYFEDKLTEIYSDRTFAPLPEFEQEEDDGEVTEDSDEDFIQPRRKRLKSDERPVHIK
Sequence of Histone acetyltransferase KAT2A (Q92830 whole entry, the tested form may be a part): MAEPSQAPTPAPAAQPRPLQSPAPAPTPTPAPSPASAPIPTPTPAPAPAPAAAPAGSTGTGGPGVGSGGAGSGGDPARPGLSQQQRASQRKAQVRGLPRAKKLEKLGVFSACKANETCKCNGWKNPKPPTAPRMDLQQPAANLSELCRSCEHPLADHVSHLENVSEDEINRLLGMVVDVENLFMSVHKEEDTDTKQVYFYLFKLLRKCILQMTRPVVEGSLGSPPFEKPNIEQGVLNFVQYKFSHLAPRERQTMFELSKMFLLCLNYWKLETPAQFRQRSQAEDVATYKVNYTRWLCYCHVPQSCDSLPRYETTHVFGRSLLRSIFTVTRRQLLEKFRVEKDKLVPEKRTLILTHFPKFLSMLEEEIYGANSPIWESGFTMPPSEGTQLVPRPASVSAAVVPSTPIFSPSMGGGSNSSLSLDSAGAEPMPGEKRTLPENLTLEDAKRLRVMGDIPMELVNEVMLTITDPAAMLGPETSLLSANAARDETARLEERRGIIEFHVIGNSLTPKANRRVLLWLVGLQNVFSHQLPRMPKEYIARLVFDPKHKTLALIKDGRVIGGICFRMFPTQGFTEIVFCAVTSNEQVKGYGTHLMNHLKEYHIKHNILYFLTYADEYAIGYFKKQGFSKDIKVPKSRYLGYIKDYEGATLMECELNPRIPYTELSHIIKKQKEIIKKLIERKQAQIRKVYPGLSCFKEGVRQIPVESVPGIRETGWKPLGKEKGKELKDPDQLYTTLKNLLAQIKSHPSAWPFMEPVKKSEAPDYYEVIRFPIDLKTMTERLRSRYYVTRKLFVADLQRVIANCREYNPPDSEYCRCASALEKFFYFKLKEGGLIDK

CCS(=O)(=O)Nc1ccc(Oc2ccc(F)cc2F)c(-c2cn(C)c(=O)c3[nH]ccc23)c1 [MIVEBRESIB]
Drug excretion (Rattus norvegicus [1]): 76 %ID
bioavailability [2]: 41%
CLint scaled [3]: 66.7 mL/min/kg
clearance [4]: 8.33 mL/min/kg
pKd [5]: < 6.00
pKd [6]: < 6.00
pKd [7]: 7.06
CLint scaled [8]: 58.3 mL/min/kg
clearance [9]: 2.33 mL/min/kg
pKd [10]: < 6.00
pKd [11]: < 6.00
CL free (Liver): < 48.3 mL/min/kg
pKd [12]: < 6.00
fraction unbound at 4 h, 1 µM [13]: 0.02
inhibition in vivo at 1 mg/kg (Kasumi 1): 99%
CLint scaled at 10 µM [14]: 66.7 mL/min/kg
FaFg (Mus musculus [15]): 0.9
pKi [16]: 8.82
CLint scaled at 10 µM [17]: < 25 mL/min/kg
pKi [18]: 8.66
pKd [19]: < 6.00
clearance (Rattus norvegicus [20]): 450 mL/min/kg
bioavailability [21]: 50%
fAUC (Rattus norvegicus [22]): 0.27 µM·h
pKd [23]: < 6.00
inhibition [24]: 87%
pKd (Peregrin): < 6.00
inhibition (Mus musculus [25]): Dose-dependent effect
Activity (Mus musculus [26]): 6%
clearance [27]: 3.17 mL/min/kg
bioavailability [28]: 33%
pKd [29]: < 6.00
pIC50 (Adenosine receptor A2b): 5.59
pKd (Protein polybromo-1): < 6.00
half-life [30]: 4.4 h
Cp (Mus musculus [31]): 0.03 to 0.1 µM
CLint scaled [32]: 14.5 mL/min/kg
